From ChEMBL document CHEMBL3046200, “5-(2,6-difluorobenzyl)oxymethyl-5-methyl-3-(3-methylthiophen-2-yl)- 1,2-isoxazoline as a useful rice herbicide” (J Agric Food Chem, 2005)
Values after ≈ are worked out from the molar mass of the structure shown. Active and inactive are the calls of the source. The rule behind the calls is not given here.

How the values were obtained:
Echinochloa oryzicola [1] = assay: Herbicidal activity against Echinochloa oryzicola assessed as visual damage 125 g/ha measured after 3 weeks; format: functional, organism-based
How it was run: (§1)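 Flooded greenhouse pot test with soil of 1.5% total carbon, pH 5.6. Eight annual weed species sown at 0.5–1.0 cm in one pot, under 3 cm water at 28–33 °C day and 20–26 °C night. Compound in acetone/water (50/50 v/v) added gently to the water surface at the stated rate 5 days after transplanting.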

Ludwigia prostrata [2] = assay: Herbicidal activity against Ludwigia prostrata assessed as visual damage 1000 g/ha measured after 3 weeks; format: functional, organism-based; how it was run: as §1
Murdannia keisak [3] = assay: Herbicidal activity against Murdannia keisak assessed as visual damage 250 g/ha measured after 3 weeks; format: functional, organism-based; how it was run: as §1
Cyperus difformis [4] = assay: Herbicidal activity against Cyperus difformis assessed as visual damage 250 g/ha measured after 3 weeks; format: functional, organism-based; how it was run: as §1
Oryza sativa [5] = assay: Toxicity in transplanted Oryza sativa (rice) assessed as visual damage 250 g/ha measured after 5 days after transplanting; format: organism-based; conditions: in vivo, 120 h
How it was run: (§2)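 Transplanted rice grown in flooded greenhouse pots (3 cm water; 28–33 °C day, 20–26 °C night; soil 1.5% total carbon, pH 5.6). Compound in acetone/water (50/50 v/v) applied to the water surface at the stated rate 5 days after transplanting. Injury scored visually on a 0–100 scale.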

Rotala indica [6] = assay: Herbicidal activity against Rotala indica assessed as visual damage 500 g/ha measured after 3 weeks; format: functional, organism-based; how it was run: as §1
Rotala indica [7] = assay: Herbicidal activity against Rotala indica assessed as visual damage 250 g/ha measured after 3 weeks; format: functional, organism-based; how it was run: as §1
Cyperus difformis [8] = assay: Herbicidal activity against Cyperus difformis assessed as visual damage 500 g/ha measured after 3 weeks; format: functional, organism-based; how it was run: as §1
Rotala indica [9] = assay: Herbicidal activity against Rotala indica assessed as visual damage 125 g/ha measured after 3 weeks; format: functional, organism-based; how it was run: as §1
Oryza sativa [10] = assay: Toxicity in transplanted Oryza sativa (rice) assessed as visual damage 500 g/ha measured after 5 days after transplanting; format: organism-based; conditions: in vivo, 120 h; how it was run: as §2
Cyperus difformis [11] = assay: Herbicidal activity against Cyperus difformis assessed as visual damage 125 g/ha measured after 3 weeks; format: functional, organism-based; how it was run: as §1
[12] = Genotoxicity inCricetulus griseus lung fibroblast assessed as chromosome aberration; format: toxicity, cell-based, Cricetulus griseus; conditions: chinese hamster
How it was run: (§3)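 CHL (Chinese hamster lung fibroblast) cells kept in minimum essential medium with 5% fetal bovine serum. Harvested with 0.2% trypsin, seeded onto 50-mm dishes, and grown at 37 °C in humidified 5% CO₂/95% air.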

Ludwigia prostrata [13] = assay: Herbicidal activity against Ludwigia prostrata assessed as visual damage 500 g/ha measured after 3 weeks; format: functional, organism-based; how it was run: as §1
Pontederia vaginalis [14] = assay: Herbicidal activity against Monochoria vaginalis assessed as visual damage 250 g/ha measured after 3 weeks; format: functional, organism-based; how it was run: as §1
Rotala indica [15] = assay: Herbicidal activity against Rotala indica assessed as visual damage 1000 g/ha measured after 3 weeks; format: functional, organism-based; how it was run: as §1
[16] = system: Schoenoplectiella juncoides; assay: Herbicidal activity against Schoenoplectiella juncoides assessed as visual damage 125 g/ha measured after 3 weeks; format: functional, organism-based; how it was run: as §1
Cyperus difformis [17] = assay: Herbicidal activity against Cyperus difformis assessed as visual damage 1000 g/ha measured after 3 weeks; format: functional, organism-based; how it was run: as §1
Echinochloa oryzicola [18] = assay: Herbicidal activity against Echinochloa oryzicola assessed as visual damage 250 g/ha measured after 3 weeks; format: functional, organism-based; how it was run: as §1
[19] = Aquatic toxicity in Oryzias latipes (Japanese medaka); format: organism-based; conditions: in vivo, other: aquatic exposure
How it was run: (§4)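 Aquatic acute toxicity, given as LC50 in mg/L of test water.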

[20] = Aquatic toxicity in Daphnia magna; format: organism-based; conditions: in vivo, other: aquatic exposure; how it was run: as §4
[21] = system: Schoenoplectiella juncoides; assay: Herbicidal activity against Schoenoplectiella juncoides assessed as visual damage 250 g/ha measured after 3 weeks; format: functional, organism-based; how it was run: as §1
Murdannia keisak [22] = assay: Herbicidal activity against Murdannia keisak assessed as visual damage 125 g/ha measured after 3 weeks; format: functional, organism-based; how it was run: as §1
Ludwigia prostrata [23] = assay: Herbicidal activity against Ludwigia prostrata assessed as visual damage 62.5 g/ha measured after 3 weeks; format: functional, organism-based; how it was run: as §1
Ludwigia prostrata [24] = assay: Herbicidal activity against Ludwigia prostrata assessed as visual damage 125 g/ha measured after 3 weeks; format: functional, organism-based; how it was run: as §1
Pontederia vaginalis [25] = assay: Herbicidal activity against Monochoria vaginalis assessed as visual damage 500 g/ha measured after 3 weeks; format: functional, organism-based; how it was run: as §1
[26] = Genotoxicity in Cricetulus griseus lung fibroblast assessed as mutation; format: toxicity, cell-based; conditions: chinese hamster; how it was run: as §3
Echinochloa crus-galli [27] = assay: Herbicidal activity against 2 to 3 leaf stage Echinochloa crus-galli (barnyard grass) (barnyardgrass) at 62.5 g/ha; format: functional, organism-based
Oryza sativa [28] = assay: Toxicity in transplanted Oryza sativa (rice) assessed as visual damage 1000 g/ha measured after 5 days after transplanting; format: organism-based; conditions: in vivo, 120 h; how it was run: as §2
Echinochloa oryzicola [29] = assay: Herbicidal activity against Echinochloa oryzicola assessed as visual damage 1000 g/ha measured after 3 weeks; format: functional, organism-based; how it was run: as §1
[30] = Acute toxicity in Mus musculus (mouse); format: organism-based; conditions: in vivo
How it was run: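 Acute toxicity in mice, given as LD50 in mg/kg.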

Ludwigia prostrata [31] = assay: Herbicidal activity against Ludwigia prostrata assessed as visual damage 250 g/ha measured after 3 weeks; format: functional, organism-based; how it was run: as §1
Echinochloa oryzicola [32] = assay: Herbicidal activity against Echinochloa oryzicola assessed as visual damage 500 g/ha measured after 3 weeks; format: functional, organism-based; how it was run: as §1
Pontederia vaginalis [33] = assay: Herbicidal activity against Monochoria vaginalis assessed as visual damage 125 g/ha measured after 3 weeks; format: functional, organism-based; how it was run: as §1
Oryza sativa [34] = assay: Toxicity in transplanted Oryza sativa (rice) assessed as visual damage 125 g/ha measured after 5 days after transplanting; format: organism-based; conditions: in vivo, 120 h; how it was run: as §2
Murdannia keisak [35] = assay: Herbicidal activity against Murdannia keisak assessed as visual damage 62.5 g/ha measured after 3 weeks; format: functional, organism-based; how it was run: as §1
Oryza sativa [36] = assay: Toxicity in transplanted Oryza sativa (rice) assessed as visual damage 62.5 g/ha measured after 5 days after transplanting; format: organism-based; conditions: in vivo, 120 h; how it was run: as §2
Pontederia vaginalis [37] = assay: Herbicidal activity against Monochoria vaginalis assessed as visual damage 1000 g/ha measured after 3 weeks; format: functional, organism-based; how it was run: as §1
Cyperus difformis [38] = assay: Herbicidal activity against Cyperus difformis assessed as visual damage 62.5 g/ha measured after 3 weeks; format: functional, organism-based; how it was run: as §1
Echinochloa crus-galli [39] = assay: Herbicidal activity against 4 leaf stage Echinochloa crus-galli (barnyard grass) (barnyardgrass) at 250 g/ha; format: functional, organism-based
[40] = system: Schoenoplectiella juncoides; assay: Herbicidal activity against Schoenoplectiella juncoides assessed as visual damage 62.5 g/ha measured after 3 weeks; format: functional, organism-based; how it was run: as §1

## Cc1ccsc1C1=NOC(C)(COCc2c(F)cccc2F)C1 (stereo not given)
Echinochloa oryzicola [1]
  Activity: Active
Ludwigia prostrata [2]
  Activity: Active
Murdannia keisak [3]
  Activity: inactive
Cyperus difformis [4]
  Activity: Active
Oryza sativa [5]
  Activity: Non-toxic
Rotala indica [6]
  Activity: Active
Rotala indica [7]
  Activity: Active
Cyperus difformis [8]
  Activity: Active
Rotala indica [9]
  Activity: Active
Oryza sativa [10]
  Activity: Non-toxic
Cyperus difformis [11]
  Activity: Active
[12]
  Activity: Non-toxic
Ludwigia prostrata [13]
  Activity: Active
Pontederia vaginalis [14]
  Activity: Active
Rotala indica [15]
  Activity: Active
[16]
  Activity: inactive
Cyperus difformis [17]
  Activity: Active
Echinochloa oryzicola [18]
  Activity: Active
[19]
  LC50: 1.9 µg/mL (≈ 5.63 µM)
[20]
  LC50: 2.7 µg/mL (≈ 8 µM)
[21]
  Activity: inactive
Murdannia keisak [22]
  Activity: inactive
Ludwigia prostrata [23]
  Activity: Active
Ludwigia prostrata [24]
  Activity: Active
Pontederia vaginalis [25]
  Activity: Active
[26]
  Activity: Non-toxic
Echinochloa crus-galli [27]
  Activity: Active
Oryza sativa [28]
  Activity: Non-toxic
Echinochloa oryzicola [29]
  Activity: Active
[30]
  LD50: 5000 mg/kg
Ludwigia prostrata [31]
  Activity: Active
Echinochloa oryzicola [32]
  Activity: Active
Pontederia vaginalis [33]
  Activity: Active
Oryza sativa [34]
  Activity: Non-toxic
Murdannia keisak [35]
  Activity: inactive
Oryza sativa [36]
  Activity: Non-toxic
Pontederia vaginalis [37]
  Activity: Active
Cyperus difformis [38]
  Activity: Active
Echinochloa crus-galli [39]
  Activity: Active
[40]
  Activity: inactive
